Assay [1] in a line: Selectivity index, ratio of IC50 for ovine COX-1 to IC50 for human recombinant COX-2.
Assay [2] has as its target T1, Polyunsaturated fatty acid 5-lipoxygenase (Homo sapiens) (UniProt P09917).
T1 sequence (whole entry): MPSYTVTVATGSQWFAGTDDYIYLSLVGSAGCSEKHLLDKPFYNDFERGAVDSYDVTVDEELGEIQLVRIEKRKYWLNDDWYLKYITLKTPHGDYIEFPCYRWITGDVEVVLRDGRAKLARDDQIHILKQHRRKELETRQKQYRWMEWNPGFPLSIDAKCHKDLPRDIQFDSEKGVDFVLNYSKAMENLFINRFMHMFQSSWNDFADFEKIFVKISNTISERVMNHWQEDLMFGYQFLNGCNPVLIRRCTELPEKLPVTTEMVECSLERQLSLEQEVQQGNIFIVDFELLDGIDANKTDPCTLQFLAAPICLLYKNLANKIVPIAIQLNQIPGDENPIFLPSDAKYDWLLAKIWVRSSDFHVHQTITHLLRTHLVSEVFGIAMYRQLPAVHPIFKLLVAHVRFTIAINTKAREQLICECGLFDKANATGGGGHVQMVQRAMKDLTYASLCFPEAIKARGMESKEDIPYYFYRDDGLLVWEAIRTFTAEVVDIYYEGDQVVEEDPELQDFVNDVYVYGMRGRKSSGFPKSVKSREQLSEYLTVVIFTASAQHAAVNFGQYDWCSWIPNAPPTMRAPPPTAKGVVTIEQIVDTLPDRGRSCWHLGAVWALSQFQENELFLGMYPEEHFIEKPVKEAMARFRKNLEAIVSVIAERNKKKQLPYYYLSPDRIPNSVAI
Nature of the assay: Inhibition of human recombinant 5-LOX assessed as reduction in LTB4 level using 800 uM arachidonic acid as substrate at 5 uM preincubated with enzyme for 10 mins followed by substrate addition and measured after 10 mins by ELISA relative to control. The settings on record: time 20.0 min. The essentials: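 Human recombinant 5-LOX, 1 unit per reaction, in PBS pH 7.4 containing 1 mM Na2EDTA and 200 µM ATP. Compound in DMSO (DMSO blank) held 10 min at 4°C. CaCl2 added, reaction started with arachidonic acid (800 µM solution) for 10 min at 37°C. Formic acid stop, 1:15 dilution, LTB4 measured by ELISA as % inhibition versus blank. At least three experiments in at least duplicate. Non-active cutoff below 50% inhibition at 5 µM.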

The target in assay [3] is T2, Prostaglandin G/H synthase 1 (Ovis aries, UniProt P05979).
T2 sequence (P05979 whole entry): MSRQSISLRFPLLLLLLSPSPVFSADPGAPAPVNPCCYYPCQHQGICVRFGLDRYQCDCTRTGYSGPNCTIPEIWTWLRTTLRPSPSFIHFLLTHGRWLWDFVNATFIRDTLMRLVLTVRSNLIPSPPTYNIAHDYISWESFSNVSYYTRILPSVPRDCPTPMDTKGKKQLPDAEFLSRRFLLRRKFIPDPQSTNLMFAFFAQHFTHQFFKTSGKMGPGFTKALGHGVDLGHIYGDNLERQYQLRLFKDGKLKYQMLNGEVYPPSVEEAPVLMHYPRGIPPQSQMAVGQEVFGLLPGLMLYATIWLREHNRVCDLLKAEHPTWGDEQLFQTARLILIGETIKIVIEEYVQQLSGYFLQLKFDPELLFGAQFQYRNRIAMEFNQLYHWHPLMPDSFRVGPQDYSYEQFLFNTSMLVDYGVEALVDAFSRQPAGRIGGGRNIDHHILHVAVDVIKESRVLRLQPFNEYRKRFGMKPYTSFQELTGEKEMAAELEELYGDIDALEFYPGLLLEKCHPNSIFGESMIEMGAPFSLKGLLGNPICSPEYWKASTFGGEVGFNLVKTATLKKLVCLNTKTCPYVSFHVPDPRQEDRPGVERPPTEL
Nature of the assay: Inhibition of ovine COX-1 assessed as reduction in PGE2 level using 10 uM arachidonic acid as substrate preincubated with enzyme for 5 mins followed by substrate addition and measured after 20 mins by ELISA. The method, boiled down:
(§1)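 Enzyme in 100 mM Tris pH 8.0 with 5 µM porcine hematin, 18 mM L-epinephrine and 50 µM Na2EDTA. Compound in DMSO (DMSO blank) 5 min at room temperature. Arachidonic acid (10 µM) added, 20 min at 37°C. Stopped with 10% formic acid, diluted 1:15, PGE2 measured by ELISA at 405 nm as % inhibition versus blank. At least three experiments in at least duplicate. Non-active below 50% inhibition at 20 µM.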
In general terms: In an ELISA, binding on a coated surface is turned into a signal by an enzyme label.

Assay [4] concerns the target T3, Prostaglandin G/H synthase 2 (Homo sapiens, UniProt P35354).
T3 sequence (P35354 whole entry): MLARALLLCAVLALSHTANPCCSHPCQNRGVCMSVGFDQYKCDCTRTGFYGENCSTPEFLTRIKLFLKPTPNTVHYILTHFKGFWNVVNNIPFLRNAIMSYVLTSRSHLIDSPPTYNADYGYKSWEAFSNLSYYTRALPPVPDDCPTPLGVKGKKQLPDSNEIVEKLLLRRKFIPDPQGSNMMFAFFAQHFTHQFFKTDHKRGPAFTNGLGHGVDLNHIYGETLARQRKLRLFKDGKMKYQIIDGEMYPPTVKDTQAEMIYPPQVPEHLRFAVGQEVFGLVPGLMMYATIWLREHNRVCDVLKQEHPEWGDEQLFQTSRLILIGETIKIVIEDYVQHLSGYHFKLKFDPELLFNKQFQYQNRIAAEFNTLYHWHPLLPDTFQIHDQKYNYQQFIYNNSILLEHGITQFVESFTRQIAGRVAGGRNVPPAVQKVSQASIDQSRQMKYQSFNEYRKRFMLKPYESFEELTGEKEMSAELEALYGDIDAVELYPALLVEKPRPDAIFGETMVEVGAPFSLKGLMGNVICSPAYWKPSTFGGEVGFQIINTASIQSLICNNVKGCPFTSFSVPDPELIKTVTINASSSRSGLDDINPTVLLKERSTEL
The experiment in a line: Inhibition of human recombinant COX-2 assessed as reduction in PGE2 level using 10 uM arachidonic acid as substrate preincubated with enzyme for 5 mins followed by substrate addition and measured after 20 mins by ELISA.

Assay [5] addresses T4, Prostaglandin G/H synthase 2 (Homo sapiens) (UniProt P35354).
T4 sequence (whole entry): T3 sequence (P35354 whole entry)
The experiment in a line: Inhibition of human recombinant COX-2 assessed as reduction in PGE2 level using 10 uM arachidonic acid as substrate at 20 uM preincubated with enzyme for 5 mins followed by substrate addition and measured after 20 mins by ELISA relative to control. As to conditions: time 25.0 min. The essentials:
as §1

In assay [6] the target is T5, Polyunsaturated fatty acid 5-lipoxygenase (Homo sapiens, UniProt P09917).
T5 sequence (P09917 whole entry): T1 sequence (whole entry)
The experiment in a line: Inhibition of human recombinant 5-LOX assessed as reduction in LTB4 level using 800 uM arachidonic acid as substrate preincubated with enzyme for 10 mins followed by substrate addition and measured after 10 mins by ELISA. The method, boiled down:
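Human recombinant 5-LOX, 1 unit per reaction, in PBS pH 7.4 containing 1 mM Na2EDTA and 200 µM ATP. Compound in DMSO (DMSO blank) held 10 min at 4°C. CaCl2 added, reaction started with arachidonic acid (800 µM solution) for 10 min at 37°C. Formic acid stop, 1:15 dilution, LTB4 measured by ELISA as % inhibition versus blank. At least three experiments in at least duplicate.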

The target of assay [7] is T6, Prostaglandin G/H synthase 1 (Ovis aries) (UniProt P05979).
T6 sequence (whole entry): T2 sequence (P05979 whole entry)
The experiment in a line: Inhibition of ovine COX-1 assessed as reduction in PGE2 level using 10 uM arachidonic acid as substrate at 20 uM preincubated with enzyme for 5 mins followed by substrate addition and measured after 20 mins by ELISA relative to control. The settings on record: time 25.0 min. The method, boiled down:
as §1

The nature of assay [8]: Antioxidant activity assessed as radical scavenging activity measured after 30 mins by DPPH assay. Type of assay: functional. The method, boiled down:
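Test compounds in methanol, two-fold serial dilution to final 3.125–400 µM, incubated 30 min with DPPH in methanol (stated final […]) at room temperature in the dark. Absorbance read at 517 nm. Trolox and L-ascorbic acid served as positive references. Activity expressed as EC50.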
In general terms: DPPH is a stable violet radical that fades when it is reduced.

Where only a bound is given, the exact number is not on record here.

`CCCCCCCCCCCCCc1cc(O)cc(O)c1`: the Ratio IC50 in assay [1] worked out at 0.87. Further, in assay [2], the inhibition – broadly, the percentage by which the read-out fell short of the control – is below 50%. Further, the IC50 (in general, the midpoint of a concentration-inhibition curve) in assay [3] stood at 2.38 µM; in assay [4] it was 2.74 µM.
Take `CCCCCc1cc(O)cc(OC)c1O`: the inhibition in assay [5] and in assay [7] was below 50% throughout. Besides, the IC50 in assay [6] was found to be 940 nM.
On to `CCCCCCCCCCCCCc1cc(OC(C)=O)cc(OC)c1OC(C)=O`, for which the inhibition in assay [5] and in assay [7] was below 50% each time. Further, the IC50 in assay [6] stood at 1020 nM.
Turning to `CCCCCc1cc(O)cc(OC)c1`, the inhibition in assay [2] and in assay [7] was below 50% each time. The IC50 in assay [4] was 15.9 µM.
Consider `CCCCCC1=CC(=O)C=C(OC)C1=O` [Primin], for which the Ratio IC50 in assay [1] is 9.96. The IC50 in assay [6] stood at 1370 nM; in assay [3], 18.9 µM; in assay [4], 1.9 µM.
`Cc1c(C)c2c(c(C)c1O)CCC(C)(C(=O)O)O2` (stereo not drawn) [TROLOX]: in assay [8], the EC50 (as a rule, the midpoint of the concentration-response curve) was determined as 32.5 µM.
Take `CCCCCC1=CC(=O)C=C(OC)C1=N`: the Ratio IC50 in assay [1] amounted to 2.71. The IC50 worked out at 1010 nM in assay [6], 15.8 µM in assay [3] and 5.82 µM in assay [4].
For `O=C1O[C@H]([C@@H](O)CO)C(O)=C1O` [ASCORBIC ACID], the concentration giving a half-maximal response (EC50) in assay [8] amounted to 31.1 µM.
Regarding `COc1cc(O)cc(Br)c1O`, the Ratio IC50 in assay [1] was determined as 1.27. The values for the half-inhibitory concentration (IC50) in assay [6], in assay [3] and in assay [4] were 1140 nM, 6.11 µM and 4.81 µM, respectively.
Take `CCCCCCCCCCCCCCCC1=CC(=O)C=C(OC)C1=O`: the IC50 turned out to be 790 nM in assay [6] and 8.97 µM in assay [4]. The inhibition in assay [7] was below 50%.
Consider `CCCCCc1cc(O)cc(O)c1` [WHILE OLIVETOL], for which the Ratio IC50 in assay [1] is 0.79. For the same molecule, in assay [2], the inhibition is below 50%. Besides, the concentration for half-maximal inhibition (IC50) in assay [3] worked out at 13.6 µM; in assay [4] it was 17.3 µM.
With `CCCCCCCCCCCCCCCc1cc(O)cc(OC)c1O`, in assay [1], the Ratio IC50 stood at 0.98. For the same molecule, the IC50 in assay [6] is 140 nM; in assay [3] it was 2.65 µM; in assay [4] it was 2.71 µM.
With `COC1=CC(=O)C=C(Br)C1=O`, in assay [1], the Ratio IC50 was 3.47. In addition, the figures for the IC50 in assay [6], in assay [3] and in assay [4] were 1670 nM, 15.6 µM and 4.48 µM, respectively.
Regarding `CCCCCCCCCCCc1cc(O)cc(OC)c1O`, the Ratio IC50 in assay [1] was determined as 1.95. Besides, the IC50 in assay [6] came to 280 nM; in assay [3], 1.07 µM; in assay [4], 0.55 µM.
Regarding `CCCCCc1cc(OC(C)=O)cc(OC)c1OC(C)=O`, the inhibition in assay [5] and in assay [7] was below 50% in each case. Moreover, in assay [6], the concentration for half-maximal inhibition (IC50) stood at 1090 nM.
Take `CCCCCc1cccc(OC)c1O`: the Ratio IC50 in assay [1] amounted to 1.17. For the same molecule, the IC50 in assay [6] turned out to be 3720 nM; in assay [3], 5.42 µM; in assay [4], 4.65 µM.
`CCCCCCCCCCCCCc1cc(O)cc(OC)c1O`: the Ratio IC50 in assay [1] came to 2.18. Moreover, the concentration for half-maximal inhibition (IC50) in assay [6] amounted to 1490 nM; in assay [3], 3.38 µM; in assay [4], 1.55 µM.
In the case of `CCCCCCCCCCCCCCCc1cc(O)cc(O)c1` [CARDOL], in assay [1], the Ratio IC50 is 2.38. Moreover, the inhibition in assay [2] was below 50%. The values for the IC50 in assay [3] and in assay [4] were 5.61 µM and 2.36 µM, respectively.
As to `CCCCCCCCCCCCCC1=CC(=O)C=C(OC)C1=O`, the IC50 was determined as 1050 nM in assay [6], 0.25 µM in assay [3] and 0.88 µM in assay [4].
`COC1=CC(=O)C=C(Br)C1OC(C)=O` (stereo not drawn): the EC50 in assay [8] was determined as 45.6 µM. The inhibition in assay [5] and in assay [7] was below 50% each time. Also, the IC50 in assay [6] amounted to 170 nM.

These data come from ChEMBL document CHEMBL4706530, “Synthesis, inhibitory activity and in silico docking of dual COX/5-LOX inhibitors with quinone and resorcinol core” (Eur J Med Chem, 2020).
